What was measured:
[1] = molecular target: T1, 5-hydroxytryptamine receptor 1A (Homo sapiens) (UniProt P08908); test: Displacement of [3H]-8-OH-DPAT from human cloned 5HT1A receptor expressed in HEK293 cells at 1 uM by scintillation counting analysis; type: cell-based
T1 sequence (whole entry): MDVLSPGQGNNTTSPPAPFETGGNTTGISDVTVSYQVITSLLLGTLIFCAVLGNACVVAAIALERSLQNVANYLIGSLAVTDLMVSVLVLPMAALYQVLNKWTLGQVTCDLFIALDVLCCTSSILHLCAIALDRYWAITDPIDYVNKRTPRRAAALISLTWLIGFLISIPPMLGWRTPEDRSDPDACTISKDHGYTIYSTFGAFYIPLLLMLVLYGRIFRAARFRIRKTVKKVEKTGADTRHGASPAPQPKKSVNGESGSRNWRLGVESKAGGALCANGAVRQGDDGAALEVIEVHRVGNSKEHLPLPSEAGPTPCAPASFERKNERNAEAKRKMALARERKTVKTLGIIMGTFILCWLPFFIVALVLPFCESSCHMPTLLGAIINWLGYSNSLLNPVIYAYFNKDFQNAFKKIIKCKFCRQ
Summary of the method: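 Extended binding screen run by a contract lab. Receptors were cloned human: 5-HT1A, 5-HT2A, 5-HT2C and H1 in HEK-293 cells; D1, α1, α2C and M3 in CHO cells; 5-HT6/7 and D2/3/4 in CHO cells. Radioligand displacement was done at a single 1.0E-06 concentration in duplicate. Results are mean % inhibition of control specific binding.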

[2] = molecular target: T2, 5-hydroxytryptamine receptor 1A (Rattus norvegicus, UniProt P19327); test: Displacement of [3H]-8-OH-DPAT from 5-HT1A receptor in rat hippocampal membrane by liquid scintillation analysis; type: cell membranes, Hippocampus
T2 sequence (P19327 whole entry): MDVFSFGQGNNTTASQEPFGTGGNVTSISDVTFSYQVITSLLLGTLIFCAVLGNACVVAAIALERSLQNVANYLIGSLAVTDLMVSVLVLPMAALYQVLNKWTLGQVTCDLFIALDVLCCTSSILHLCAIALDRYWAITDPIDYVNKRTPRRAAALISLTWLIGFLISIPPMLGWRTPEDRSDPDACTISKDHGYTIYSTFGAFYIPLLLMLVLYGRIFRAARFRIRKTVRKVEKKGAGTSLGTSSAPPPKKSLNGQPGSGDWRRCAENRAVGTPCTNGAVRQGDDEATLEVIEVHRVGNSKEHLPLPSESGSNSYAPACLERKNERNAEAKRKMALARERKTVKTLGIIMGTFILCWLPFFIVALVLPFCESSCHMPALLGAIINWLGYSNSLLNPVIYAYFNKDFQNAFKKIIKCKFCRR
Summary of the method: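 Native rat membranes were used: hippocampus with [3H]-8-OH-DPAT (170 Ci/mmol) and 5-HT for non-specific binding; cortex with [3H]-ketanserin (88.0 Ci/mmol) and methysergide; hypothalamus with [3H]-5-CT (34.5 Ci/mmol) and 5-HT. Compounds were tested in triplicate at 7–8 concentrations (10⁻¹¹–10⁻⁴ M). Read-out was liquid scintillation counting. Ki came from nonlinear regression with Cheng-Prusoff, as the mean of at least two experiments.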

[3] = molecular target: D(2) dopamine receptor (Homo sapiens) (UniProt P14416); test: Agonist activity at human recombinant D2 receptor expressed in HEK293 cells at 1 uM; type: cell-based
Chain of D(2) dopamine receptor (Homo sapiens) (P14416 whole entry): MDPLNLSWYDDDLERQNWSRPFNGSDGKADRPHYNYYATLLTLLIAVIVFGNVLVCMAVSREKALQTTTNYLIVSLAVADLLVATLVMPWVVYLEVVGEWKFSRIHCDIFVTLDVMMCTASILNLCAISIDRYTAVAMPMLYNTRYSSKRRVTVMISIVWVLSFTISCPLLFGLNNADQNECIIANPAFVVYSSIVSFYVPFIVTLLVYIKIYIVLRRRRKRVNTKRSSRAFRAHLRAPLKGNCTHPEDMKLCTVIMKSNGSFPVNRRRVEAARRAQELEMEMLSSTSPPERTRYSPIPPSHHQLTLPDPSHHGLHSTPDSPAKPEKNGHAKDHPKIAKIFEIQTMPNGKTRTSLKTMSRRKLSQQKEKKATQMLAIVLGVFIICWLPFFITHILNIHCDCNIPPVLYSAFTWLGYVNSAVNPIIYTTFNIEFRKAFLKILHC
Summary of the method: (§1)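 Functional assays run by a contract lab on CHO or HEK-293 cells stably expressing the human receptor. Read-out was intracellular cAMP, IP1 or Ca2+ release. A single test concentration of 1.0E-06 was used, in duplicate. Data are mean % of the control response.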

[4] = molecular target: D(2) dopamine receptor (Homo sapiens) (UniProt P14416); test: Antagonist activity at human recombinant D2 receptor expressed in HEK293 cells assessed as inhibition of dopamine-induced response at 1 uM; type: cell-based; summary of the method: as §1
[5] = molecular target: T3, Alpha-2C adrenergic receptor (Homo sapiens) (UniProt P18825); test: Agonist activity at human recombinant alpha2C adrenoceptor expressed in CHO cells assessed as intracellular cAMP release at 1 uM by HTRF assay; type: functional, cell-based; summary of the method: as §1
T3 sequence (whole entry): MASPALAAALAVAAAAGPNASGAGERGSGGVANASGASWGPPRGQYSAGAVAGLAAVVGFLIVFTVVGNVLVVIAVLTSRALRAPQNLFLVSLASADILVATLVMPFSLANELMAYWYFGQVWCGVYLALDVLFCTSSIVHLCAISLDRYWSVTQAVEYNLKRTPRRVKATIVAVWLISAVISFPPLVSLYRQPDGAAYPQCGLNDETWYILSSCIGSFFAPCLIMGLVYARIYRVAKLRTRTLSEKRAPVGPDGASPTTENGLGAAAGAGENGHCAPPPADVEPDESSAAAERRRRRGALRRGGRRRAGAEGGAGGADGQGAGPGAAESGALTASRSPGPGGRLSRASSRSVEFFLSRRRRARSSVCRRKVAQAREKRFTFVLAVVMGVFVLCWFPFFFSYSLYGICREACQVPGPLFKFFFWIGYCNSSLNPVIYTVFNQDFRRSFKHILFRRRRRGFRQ

[6] = molecular target: Adrenergic receptor alpha-1 (Homo sapiens) (UniProt P35348+P25100+P35368); test: Antagonist activity at human recombinant alpha1 adrenoceptor expressed in CHO cells assessed as inhibition of agonist induced response at 1 uM; type: cell-based; summary of the method: as §1
[7] = molecular target: 5-hydroxytryptamine receptor 2A (Homo sapiens) (UniProt P28223); test: Agonist activity at human recombinant 5HT2A receptor expressed in HEK293 cells assessed as intracellular IP1 release at 1 uM by HTRF assay; type: functional, cell-based; summary of the method: as §1
Chain of 5-hydroxytryptamine receptor 2A (Homo sapiens) (P28223 whole entry): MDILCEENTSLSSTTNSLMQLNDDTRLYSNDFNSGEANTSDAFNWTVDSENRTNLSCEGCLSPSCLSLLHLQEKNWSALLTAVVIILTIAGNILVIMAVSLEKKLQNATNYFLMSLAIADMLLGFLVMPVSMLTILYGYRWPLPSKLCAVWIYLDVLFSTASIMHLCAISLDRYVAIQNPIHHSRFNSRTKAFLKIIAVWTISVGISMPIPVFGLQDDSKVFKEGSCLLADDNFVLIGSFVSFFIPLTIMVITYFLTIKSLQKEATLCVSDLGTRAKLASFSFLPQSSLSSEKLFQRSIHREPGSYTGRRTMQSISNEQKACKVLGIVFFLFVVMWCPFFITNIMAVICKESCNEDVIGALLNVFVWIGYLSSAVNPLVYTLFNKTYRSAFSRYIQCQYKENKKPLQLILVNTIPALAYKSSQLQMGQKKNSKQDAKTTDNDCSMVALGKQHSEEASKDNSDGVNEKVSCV

[8] = molecular target: T4, D(4) dopamine receptor (Homo sapiens) (UniProt P21917); test: Antagonist activity at human recombinant D4 receptor expressed in CHO cells assessed as inhibition of dopamine-induced intracellular cAMP release at 1 uM by HTRF method; type: functional, cell-based; summary of the method: as §1
T4 sequence (whole entry): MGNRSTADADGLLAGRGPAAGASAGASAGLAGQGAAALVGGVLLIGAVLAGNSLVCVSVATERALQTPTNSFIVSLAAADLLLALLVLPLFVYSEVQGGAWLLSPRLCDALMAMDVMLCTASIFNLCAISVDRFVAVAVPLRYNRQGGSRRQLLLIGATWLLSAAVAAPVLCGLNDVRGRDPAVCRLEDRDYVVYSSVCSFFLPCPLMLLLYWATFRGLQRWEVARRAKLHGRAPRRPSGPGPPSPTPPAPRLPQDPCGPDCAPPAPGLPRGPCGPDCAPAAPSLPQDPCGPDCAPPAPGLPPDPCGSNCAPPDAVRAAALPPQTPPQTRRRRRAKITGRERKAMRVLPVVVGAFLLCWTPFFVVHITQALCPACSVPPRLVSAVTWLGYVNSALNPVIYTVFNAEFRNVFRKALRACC

[9] = molecular target: T1, 5-hydroxytryptamine receptor 1A (Homo sapiens); test: Agonist activity at human recombinant 5HT1A receptor expressed in HEK293 cells at 1 uM; type: cell-based; summary of the method: as §1
[10] = molecular target: D(3) dopamine receptor (Homo sapiens) (UniProt P35462); test: Agonist activity at human recombinant D3 receptor expressed in CHO cells assessed as intracellular cAMP release at 1 uM by HTRF method; type: functional, cell-based; summary of the method: as §1
Chain of D(3) dopamine receptor (Homo sapiens) (P35462 whole entry): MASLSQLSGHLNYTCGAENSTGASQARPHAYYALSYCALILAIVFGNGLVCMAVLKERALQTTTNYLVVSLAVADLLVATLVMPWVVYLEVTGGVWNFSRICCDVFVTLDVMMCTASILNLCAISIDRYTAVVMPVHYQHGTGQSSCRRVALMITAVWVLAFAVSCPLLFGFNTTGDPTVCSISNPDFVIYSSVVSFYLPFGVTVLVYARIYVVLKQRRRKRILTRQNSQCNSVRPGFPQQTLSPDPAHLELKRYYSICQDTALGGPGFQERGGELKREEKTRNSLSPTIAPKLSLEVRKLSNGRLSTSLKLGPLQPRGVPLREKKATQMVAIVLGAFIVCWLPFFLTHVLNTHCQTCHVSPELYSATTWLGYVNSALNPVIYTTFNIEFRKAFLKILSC

[11] = molecular target: T3, Alpha-2C adrenergic receptor (Homo sapiens); test: Antagonist activity at human recombinant alpha2C adrenoceptor expressed in CHO cells assessed as inhibition of epinephrine-induced intracellular cAMP release at 1 uM by HTRF assay; type: functional, cell-based; summary of the method: as §1

Row | inhibition [1] | Ki [2] | Activity [3] | inhibition [4] | Activity [5] | inhibition [6] | Activity [7] | inhibition [8] | Activity [9] | Activity [10] | inhibition [11] | Compound
1 | 103% | 12 nM |  |  |  |  |  |  |  |  |  | O=C1NC2(CCc3ccccc32)C(=O)N1CCCCN1CCN(c2cccc(Cl)c2)CC1 (stereo unspecified)
2 | 99% | 15 nM |  |  |  |  |  |  |  |  |  | O=C1NC2(CCCc3ccccc32)C(=O)N1CCCCN1CCN(c2cccc(Cl)c2)CC1 (stereo unspecified)
3 | 103% | 2.6 nM | 20% | 85% | 15% | 95% | 1% | 75% | 37% | 20% | 69% | COc1ccccc1N1CCN(CCCCN2C(=O)NC3(CCc4ccccc43)C2=O)CC1 (stereo unspecified)
4 | 98% | 2.2 nM | 24% | 91% | 20% | 94% | 0% | 84% | 26% | 18% | 79% | COc1ccccc1N1CCN(CCCCN2C(=O)NC3(CCCc4ccccc43)C2=O)CC1 (stereo unspecified)
